The values that follow come from ChEMBL document CHEMBL2169776, “Antimicrobial activity of peptidomimetics against multidrug-resistant Escherichia coli: a comparative study of different backbones” (J Med Chem, 2012).

Structures are written as SMILES. Converted amounts (≈) assume the structure as drawn. Square brackets hold non-standard residues; d marks the D form. Peptide text beside a SMILES is read from it. Nphe = O=C(O)CNCc1ccccc1; Nlys = NCCCCNCC(=O)O

Data set [1] can be described thus: Therapeutic index, ratio of HC10 for human erythrocyte cells to MIC for multidrug resistant bacterial strains. As to conditions: read-out: TI. Put shortly: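 TI = hemolytic activity divided by median of MIC values. Hemolysis: washed fresh human RBCs (1% v/v in TBS, pH 7.2) with 2-fold oligomer dilutions (1–128 μM), 37 °C, 1 h; supernatant OD 405 nm; melittin 400 μg/mL = 100%, TBS = 0%. HA = concentration giving ≥10% lysis. MICs by broth microdilution, 35 °C, 16–20 h.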

A further data set deals with HeLa. Nature of the data set: Cytotoxicity against human HeLa cells assessed as growth inhibition after 1 hr. The data set is classed as cell-based. Put shortly:
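HeLa cells seeded at 9000 per well, cultured 24 h; at 80−100% confluency washed with HBSS and exposed 1 h (37 °C, 50 rpm) to 2-fold serial dilutions in EMEM. After washing, MTS/PMS (240/2.4 μg/mL) in HBSS added for 1.5 h; formazan read at 492 nm. 0.2% SDS = 0%, EMEM alone = 100%. Test range 1−128 or 8−1024 μM; IC50 reported.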

Data set [2] in a line: Hemolytic activity against human RBCs after 1 hr by spectrophotometry. The data set is classed as ADME, cell-based. The conditions noted are these: erythrocyte. Put shortly: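 Freshly drawn human erythrocytes washed in TBS (pH 7.2, 10 mM Tris, 150 mM NaCl), 1% v/v suspension mixed with 2-fold serial dilutions (1−128 μM) in water; 1 h at 37 °C. After pelleting, supernatant diluted 1:1 with water and hemoglobin read at OD 405 nm. Melittin (400 μg/mL) = 100%, TBS = 0%. Value is the lowest concentration giving ≥10% lysis.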

For the next data set, the system named is Staphylococcus aureus. Nature of the data set: Antibacterial activity against methicillin-resistant Staphylococcus aureus isolate after 16 to 20 hrs by broth microdilution assay. The data set is classed as functional.
Data set [3] has as its system Klebsiella pneumoniae. As to the kind of experiment: Antibacterial activity against multidrug resistant NDM-1 producing Klebsiella pneumoniae isolate after 16 to 20 hrs by broth microdilution assay. Format: functional. On the technique in general: In broth dilution the organism is exposed to a series of concentrations in liquid medium.
Data set [4] concerns Klebsiella pneumoniae. Nature of the data set: Antibacterial activity against multidrug resistant KPC producing Klebsiella pneumoniae isolate after 16 to 20 hrs by broth microdilution assay. The data set is classed as functional.
In data set [5] the test system is Escherichia coli. As to the kind of experiment: Antibacterial activity against multidrug resistant Amp-C producing Escherichia coli isolate after 16 to 20 hrs by broth microdilution assay. Format: functional.
For data set [6], the system named is Escherichia coli. As to the kind of experiment: Antibacterial activity against multidrug resistant NDM-1 producing Escherichia coli isolate after 16 to 20 hrs by broth microdilution assay. Format: functional.
Data set [7] concerns Escherichia coli. Nature of the data set: Antibacterial activity against multidrug resistant ESBL producing Escherichia coli isolate after 16 to 20 hrs by broth microdilution assay. The data set is classed as functional.
The test system of data set [8] is Escherichia coli. As to the kind of experiment: Antibacterial activity against Escherichia coli ATCC 25922 after 16 to 20 hrs by broth microdilution assay. The data set is classed as functional.
Data set [9] can be described thus: Proteolytic stability of compound in presence of Pronase by reverse phase HPLC analysis. The data set is classed as ADME. Put shortly:
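Oligomer (2 mg/mL solution, 250 μL) incubated with Pronase (1.0 mg/mL solution, 50 μL) in 10 mM Tris pH 7.5 (1.2 mL); enzyme activity first confirmed on Nα-benzoyl arginine. Degradation followed by analytical reverse-phase HPLC (10−60% B) at 6, 12, 18 and 50 h; degradation product identified by HRMS.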

For `CC(=O)N(CCCCN)CC(=O)N(CC(=O)N(CCCCN)CC(=O)N(CC(=O)N(CCCCN)CC(=O)N(CC(=O)N(CCCCN)CC(=O)N(CC(=O)N(CCCCN)CC(=O)N(CC(=O)N(CCCCN)CC(=O)N(CC(=O)N(CCCCN)CC(=O)N(CC(=O)N(CCCCN)CC(=O)N(CC(N)=O)Cc1ccccc1)Cc1ccccc1)Cc1ccccc1)Cc1ccccc1)Cc1ccccc1)Cc1ccccc1)Cc1ccccc1)Cc1ccccc1` (Ac-[Nlys][Nphe][Nlys][Nphe][Nlys][Nphe][Nlys][Nphe][Nlys][Nphe][Nlys][Nphe][Nlys][Nphe][Nlys][Nphe]-NH2), the selectivity ratio in [1] is greater than 4. In the data set on HeLa, the IC50 turned out to be 194 µM. The molecule further gave an HC10 in data set [2] greater than 128 µM. The MIC against Staphylococcus aureus was determined as 256 µM (≈ 579 µg/mL); against Klebsiella pneumoniae [3], 256 µM (≈ 579 µg/mL); against Klebsiella pneumoniae [4], 256 µM (≈ 579 µg/mL); in the data set with Escherichia coli [5], 32 µM (≈ 72.4 µg/mL); in the data set with Escherichia coli [6], 32 µM (≈ 72.4 µg/mL); with Escherichia coli [7], 64 µM (≈ 145 µg/mL). Further, it took 32 µM (≈ 72.4 µg/mL) to inhibit growth with Escherichia coli [8] (MIC). In data set [9], the Stability result is “Stable”.
As to `CC(=O)N[C@@H](CCCCN)CC(=O)N[C@@H](Cc1ccccc1)C(=O)N[C@@H](CCCCN)CC(=O)N[C@@H](Cc1ccccc1)C(=O)N[C@@H](CCCCN)CC(=O)N[C@@H](Cc1ccccc1)C(=O)N[C@@H](CCCCN)CC(=O)N[C@@H](Cc1ccccc1)C(=O)N[C@@H](CCCCN)CC(=O)N[C@@H](Cc1ccccc1)C(=O)N[C@@H](CCCCN)CC(=O)N[C@@H](Cc1ccccc1)C(=O)N[C@@H](CCCCN)CC(=O)N[C@@H](Cc1ccccc1)C(=O)N[C@@H](CCCCN)CC(=O)N[C@@H](Cc1ccccc1)C(N)=O`, in [1], the selectivity ratio came to 8. Moreover, in the data set with HeLa, the IC50 worked out at 133 µM. In data set [2], the HC10 amounted to 64 µM. The MIC in the data set on Staphylococcus aureus turned out to be 256 µM (≈ 608 µg/mL); against Klebsiella pneumoniae [3] it was 256 µM (≈ 608 µg/mL); in the data set with Klebsiella pneumoniae [4] it was 128 µM (≈ 304 µg/mL); with Escherichia coli [5], 16 µM (≈ 38 µg/mL); with Escherichia coli [6] it was 4 µM (≈ 9.5 µg/mL); against Escherichia coli [7] it was 8 µM (≈ 19 µg/mL). Moreover, the lowest concentration to inhibit growth against Escherichia coli [8] (MIC) was 8 µM (≈ 19 µg/mL). In data set [9], the Stability entry was “Stable”.
Regarding `CC(=O)N[C@@H](CCCCN)C(=O)N(CCC(=O)N[C@@H](CCCCN)C(=O)N(CCC(=O)N[C@@H](CCCCN)C(=O)N(CCC(=O)N[C@@H](CCCCN)C(=O)N(CCC(=O)N[C@@H](CCCCN)C(=O)N(CCC(=O)N[C@@H](CCCCN)C(=O)N(CCC(=O)N[C@@H](CCCCN)C(=O)N(CCC(=O)N[C@@H](CCCCN)C(=O)N(CCC(N)=O)Cc1ccccc1)Cc1ccccc1)Cc1ccccc1)Cc1ccccc1)Cc1ccccc1)Cc1ccccc1)Cc1ccccc1)Cc1ccccc1`, the selectivity ratio in [1] is greater than 21. Moreover, the IC50 in the data set on HeLa was found to be 25.9 µM. In data set [2], this molecule showed an HC10 greater than 128 µM. For the same molecule, the MIC in the data set on Staphylococcus aureus is greater than 256 µM; in the data set on Klebsiella pneumoniae [3] it was 256 µM (≈ 608 µg/mL); in the data set on Klebsiella pneumoniae [4], 128 µM (≈ 304 µg/mL); in the data set with Escherichia coli [5] it was 8 µM (≈ 19 µg/mL); with Escherichia coli [6], 4 µM (≈ 9.5 µg/mL); in the data set on Escherichia coli [7], 4 µM (≈ 9.5 µg/mL). In the data set with Escherichia coli [8], the MIC came to 8 µM (≈ 19 µg/mL). In addition, in data set [9], the Stability result is on record as “Stable”.

For orientation: IC50 means the concentration that gives 50% inhibition. What is called MIC is the smallest concentration in the dilution series that meets the test's criterion for growth inhibition.
